High-throughput results deposited in PubChem BioAssay by Johns Hopkins Ion Channel Center.
Rows were chosen to be rich in hits. Some 3.7% of all compounds tested hit in one or more screens of this group.
KCNK3 block: human KCNK3 channel inhibition, primary screen. CHO-KCNK3 thallium flux, FluxOR fluorescence; stronger effect = lower value. O14649. B-score at 10 µM. 340,000 tested, 0.84% active;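 active = B-score under library mean minus 4 SD, starting fluorescence ratio at most library mean plus 5 SD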;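 also: more negative B-score means stronger inhibition of thallium flux through KCNK3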
Target sequence (O14649 whole entry, looked up): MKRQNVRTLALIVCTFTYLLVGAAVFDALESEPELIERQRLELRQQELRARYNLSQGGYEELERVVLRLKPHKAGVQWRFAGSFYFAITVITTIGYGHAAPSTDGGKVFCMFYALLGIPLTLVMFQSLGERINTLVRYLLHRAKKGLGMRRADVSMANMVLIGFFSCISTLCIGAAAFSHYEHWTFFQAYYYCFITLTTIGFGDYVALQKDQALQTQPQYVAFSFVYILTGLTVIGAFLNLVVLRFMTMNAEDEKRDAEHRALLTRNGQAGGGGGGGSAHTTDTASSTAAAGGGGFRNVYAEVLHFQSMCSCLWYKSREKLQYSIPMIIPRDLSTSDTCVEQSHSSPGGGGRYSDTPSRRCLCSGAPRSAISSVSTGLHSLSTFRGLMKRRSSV
KCNQ1 inh: blocks the human KCNQ1 potassium channel; CHO-K1 KCNQ1, FluxOR thallium flux fluorescence; stronger effect = higher value; 310,000 tested, 1.3% active; P51787; B-score at 10 µM;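 active = compounds whose thallium flux B-score, printed positive for inhibition, exceeds three library SD while starting fluorescence stays within three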;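 also: channel opened by potassium depolarization with thallium stimulus after 20 min compound exposure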
hERG protect: hERG (human) protection from proarrhythmic block; 310,000 tested, 0.51% active; CHO-hERG, FluxOR thallium flux, dofetilide IC70 present; Q12809; activation (rescue from dofetilide block), less the hit threshold, % at 10 µM;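 active = activation above the mean of controls blocked by dofetilide plus 5 SD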;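 also: thallium influx through hERG after potassium depolarization seen as dye fluorescence rise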
Kir21 block: inhibitors of mouse Kir2.1 inward-rectifier potassium channel; 310,000 tested, 0.85% active; P35561; HEK293-Kir2.1, FluxOR thallium flux fluorescence; stronger effect = lower value; B-score at 10 µM;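 active = fluorescence ratio B-score at or below minus 3 SD of library scores, with starting-brightness B-score within 2 SD, cut at about -4.2 in these data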;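 also: channel flux triggered by added potassium and thallium sulfate stimulus; B-score of peak minus minimum fluorescence over baseline after thallium stimulus; more negative B-score means stronger Kir2.1 block with less thallium influx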
KCNK9 block: human KCNK9 channel inhibition | Q9NPC2 | HEK293 KCNK9, FluxOR thallium flux fluorescence; stronger effect = lower value | B-score at 10 µM | 310,000 tested, 1.2% active | AID 488922;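 active = ratio B-score over 3 SD below the library mean, with starting fluorescence within 5 SD of its mean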;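 also: negative B-score means less thallium flux so channel inhibition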
KCNQ1 pot: potentiates or activates the human KCNQ1 potassium channel. CHO-K1 KCNQ1, thallium flux FluxOR fluorescence; stronger effect = higher value. B-score at 10 µM. 310,000 tested, 0.35% active. P51787;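 active = fluorescence ratio B-score, a plate-corrected score, at least three library SD, with initial intensity B-score within 5 SD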
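Material: CHO-K1 cells stably expressing KCNQ1. Medium: assay buffer for compound exposure, DMSO matched across wells. Reagent: K+/Tl+ depolarizing stimulus. Compound dosing: single-concentration screen. Times: 37 °C overnight plating, 90-min dark dye load, 20-min compound pretreatment. Technique: FluxOR Tl+ flux fluorescence.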
Numbers stand for hits.

`Cc1ccc(C)c(-n2c(-c3ccc(Br)cc3)csc2=NC(=O)c2ccccc2F)c1` gave KCNK3 block inactive, KCNQ1 inh inactive, hERG protect inactive, Kir21 block inactive, KCNK9 block -7.7 and KCNQ1 pot inactive.
Cc1cccc(CN2CCC(C(=O)Nc3cccc(-c4cccc(F)c4)c3)CC2)n1 was read as KCNK3 block inactive, KCNQ1 inh inactive, hERG protect inactive, Kir21 block -5.07, KCNK9 block inactive and KCNQ1 pot inactive.
For CC(CN)(NS(=O)(=O)c1ccccc1)c1ccccc1 (stereo not drawn) the results were KCNK3 block inactive, KCNQ1 inh inactive, hERG protect inactive, Kir21 block inactive, KCNK9 block inactive and KCNQ1 pot inactive.
CSc1nc(-c2cccs2)c(C#N)c(=O)[nH]1 was read as KCNK3 block inactive, KCNQ1 inh inactive, hERG protect inactive, Kir21 block inactive, KCNK9 block inactive and KCNQ1 pot inactive.
`O=C(N/N=C/c1ccc(Sc2ccccn2)o1)c1cc2ccccc2cc1O` gave KCNK3 block inactive, KCNQ1 inh inactive, hERG protect inactive, Kir21 block inactive, KCNK9 block inactive and KCNQ1 pot 18.
COC(=O)c1ccc(/C=C/c2ccc3cccc(OC)c3n2)cc1 was read as KCNK3 block inactive, KCNQ1 inh inactive, hERG protect 44, Kir21 block inactive, KCNK9 block inactive and KCNQ1 pot inactive.
Screening O=C(Cc1cccs1)Nc1nc(-c2ccc(F)cc2F)cs1 returned KCNK3 block inactive, KCNQ1 inh inactive, hERG protect inactive, Kir21 block inactive, KCNK9 block -7.53 and KCNQ1 pot inactive.
Screening COc1cc(OC)cc(C(=O)NCc2ccc3c(c2)OCO3)c1 returned KCNK3 block inactive, KCNQ1 inh inactive, hERG protect inactive, Kir21 block inactive, KCNK9 block inactive and KCNQ1 pot inactive.
C[C@@H]1C(=O)OC[C@H]1NC(=O)OCc1ccccc1 was read as KCNK3 block inactive, KCNQ1 inh inactive, hERG protect inactive, Kir21 block inactive, KCNK9 block inactive and KCNQ1 pot inactive.
CCOC(=O)C(Cc1ccc(OC)c([N+](=O)[O-])c1)NC(=O)CCC(=O)Nc1ccc(OC)cc1 (stereo not drawn) was read as KCNK3 block inactive, KCNQ1 inh inactive, hERG protect inactive, Kir21 block inactive, KCNK9 block inactive and KCNQ1 pot inactive.
For CCOC(=O)C1=C(C(=O)OCC)N(CC2CCCCC2)CCC1=O the results were KCNK3 block inactive.
COc1cccc(-n2c(SCC(=O)NCC3CCCO3)nc3c(c2=O)SCC3)c1 (stereo not drawn) was read as KCNK3 block inactive, KCNQ1 inh inactive, hERG protect inactive, Kir21 block inactive, KCNK9 block inactive and KCNQ1 pot inactive.
CCCNC(=O)c1ccc(Cn2cc(-c3ccc(OC)cc3)nc2C(C)N)cc1 (stereo not drawn) was read as KCNK3 block inactive, KCNQ1 inh inactive, hERG protect inactive, Kir21 block inactive, KCNK9 block inactive and KCNQ1 pot inactive.
For Cc1nn2c(c1-c1ccc(Cl)cc1)N=C(c1ccco1)CC2c1ccccc1 (stereo not drawn) the results were KCNK3 block inactive, KCNQ1 inh 7, hERG protect inactive, Kir21 block inactive, KCNK9 block -6.7 and KCNQ1 pot inactive.
For C=CC[n+]1c(/C=C/c2ccc(OC(C)=O)c(OC)c2)ccc2ccccc21 the results were KCNK3 block inactive, KCNQ1 inh inactive, hERG protect inactive, Kir21 block inactive, KCNK9 block inactive and KCNQ1 pot 12.
Screening COc1ccccc1C(=O)n1nc(-c2ccccc2)nc1NCc1ccco1 returned KCNK3 block inactive, KCNQ1 inh inactive, hERG protect inactive, Kir21 block inactive, KCNK9 block -7.7 and KCNQ1 pot inactive.
CCOC(=O)C1=C(C)N=c2s/c(=C\c3cccc(OCC(=O)O)c3)c(=O)n2C1c1ccccc1 (stereo not drawn) was read as KCNK3 block inactive, KCNQ1 inh inactive, hERG protect inactive, Kir21 block inactive, KCNK9 block inactive and KCNQ1 pot inactive.
For CCOCCc1nn2c(=O)cc(CSCC(=O)Nc3ccccc3)nc2s1 the results were KCNK3 block inactive, KCNQ1 inh inactive, hERG protect inactive, Kir21 block inactive, KCNK9 block inactive and KCNQ1 pot inactive.
Screening NS(=O)(=O)c1ccc(CCNC(=O)c2cnc(Cl)c(Cl)c2)cc1 returned KCNK3 block inactive, KCNQ1 inh inactive, hERG protect inactive, Kir21 block inactive, KCNK9 block inactive and KCNQ1 pot inactive.
`COc1cc(/C=N/Nc2nc(N3CCCC3)nc(N3CCCC3)n2)ccc1OCc1ccccc1F` gave KCNK3 block inactive, KCNQ1 inh inactive, hERG protect 11, Kir21 block inactive, KCNK9 block inactive and KCNQ1 pot inactive.
`Cc1nn(Cc2ccc(C(=O)NN)o2)c(C)c1Cl` gave KCNK3 block inactive, KCNQ1 inh inactive, hERG protect inactive, Kir21 block inactive, KCNK9 block inactive and KCNQ1 pot inactive.
Screening CN1CCN(c2nc(-c3cccs3)cc(C(F)(F)F)n2)CC1 returned KCNK3 block inactive, KCNQ1 inh inactive, hERG protect inactive, Kir21 block inactive, KCNK9 block inactive and KCNQ1 pot 10.
Screening O=C(Nc1ccc(Nc2ccccc2)cc1)c1ccc(Br)o1 returned KCNK3 block inactive, KCNQ1 inh inactive, hERG protect inactive, Kir21 block inactive, KCNK9 block -7.72 and KCNQ1 pot inactive.
For CCCCCCc1cc2cc(-c3nnc(-c4cc(OC)c(OC)c(OC)c4)o3)c(=O)oc2cc1O the results were KCNQ1 inh 15, hERG protect inactive, Kir21 block inactive, KCNK9 block inactive and KCNQ1 pot inactive.
`CN(/N=C/c1cc(Cl)cc(Cl)c1O)C(=S)NC(C)(C)C` gave KCNK3 block inactive, KCNQ1 inh 13, hERG protect inactive, Kir21 block inactive, KCNK9 block inactive and KCNQ1 pot inactive.
O=[N+]([O-])c1cc(C(F)(F)F)ccc1NCCNC(=S)Nc1ccc(Cl)cc1 was read as KCNK3 block inactive, KCNQ1 inh 6, hERG protect inactive, Kir21 block inactive, KCNK9 block inactive and KCNQ1 pot inactive.
For CSC(=NS(=O)(=O)c1ccc(N)cc1)NS(=O)(=O)c1cccs1 the results were KCNK3 block inactive.
For CCCCCCn1c(N2CCN(c3cccc(Cl)c3)CC2)nc2c1c(=O)[nH]c(=O)n2C the results were KCNK3 block inactive, KCNQ1 inh inactive, hERG protect inactive, Kir21 block inactive, KCNK9 block -7.61 and KCNQ1 pot inactive.
`CCN(CC(=O)Nc1ccc(OC)cc1)CC(=O)Nc1ccc(Cl)cc1F` gave KCNK3 block inactive, KCNQ1 inh inactive, hERG protect 7.3, Kir21 block inactive, KCNK9 block inactive and KCNQ1 pot inactive.
